These results are taken from PubChem BioAssay AID624466 (The Scripps Research Institute Molecular Screening Center, 2012).

Screen size: about 360,000 compounds; about 5,400 (1.5%) were called active. Only a selection was taken, and actives are over-represented in it overall. Unmarked numbers belong to inactive results.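 Rule for the calls: active = inhibition above a per-plate cutoff, the mean inhibition of test compounds on that plate plus 3 SD (cut at about 49% in these data); inactive = the rest.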

Sequence of Trace amine-associated receptor 1 (Homo sapiens) (Q96RJ0 whole entry, looked up): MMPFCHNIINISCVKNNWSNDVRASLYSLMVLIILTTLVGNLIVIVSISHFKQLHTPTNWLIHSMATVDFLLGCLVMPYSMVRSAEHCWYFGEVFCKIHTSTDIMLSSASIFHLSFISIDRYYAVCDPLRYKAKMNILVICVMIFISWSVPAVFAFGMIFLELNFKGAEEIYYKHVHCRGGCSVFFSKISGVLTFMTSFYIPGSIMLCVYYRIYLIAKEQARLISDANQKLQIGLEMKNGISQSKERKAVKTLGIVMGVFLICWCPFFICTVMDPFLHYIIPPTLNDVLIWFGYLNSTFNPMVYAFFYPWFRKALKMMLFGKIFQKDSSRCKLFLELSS

For the experiment, the target named is Trace amine-associated receptor 1 (Homo sapiens) (UniProt Q96RJ0). Put plainly: human TAAR1 antagonists, primary screen, Fluo-8 calcium fluorescence, CHO RD-HGA16 cells (AID 624466).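 Note: 0% = DMSO plus EC80 beta-PEA response and 100% = DMSO alone without agonist.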 The following applies: CHO RD-HGA16 TAAR1, Fluo-8 calcium fluorescence, antagonist; at 3 µM; stronger effect = higher value. In a few lines:
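Assay system: RD-HGA16 CHO cells with stable hTAAR1 and Gα16 / Reagent: EC80 β-phenethylamine stimulus / Doses: 3 µM, single point / Timing: dye loading 75 min at 37 °C, then 30 min room temperature / Measured by: Fluo-8 intracellular calcium dye fluorescence, real-time kinetic reads / Controls: vehicle wells and EC80 agonist wells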
For `CCc1c(-c2ccccc2OC)ncn1CCc1ccccc1OC`, the inhibition (commonly the relative decrease from the control value, in per cent) was 14.3%.
Consider `CCCCCCCCN1C(=O)[C@@H](CC(=O)NCCCC)C[C@@]2(C(=O)OC)C1=C[C@H](C(C)(C)C)O[C@@H]2C`, for which the inhibition was -28.5%.
Turning to `CC(C)(C)SCCNC(=O)c1cccc([N+](=O)[O-])c1`, the inhibition was -20.6%.
In the case of `Clc1ccc(Nc2ncnc3c2nnn3Cc2ccccc2)cc1` it was 59.2% (active); in that of `COc1cc(OC)cc(-c2c(C#Cc3ccsc3)c3cc(-c4ccc(OC)cc4F)ccc3n2C)c1`, 10.3%.
For `CCOC(=O)[C@]12CCCC=C1N(Cc1ccc3c(c1)OCO3)C(=O)[C@H](CC(=O)NCc1cccs1)C2`, the inhibition was -12.1%.
As to `Cc1ccc(C(=O)N/C(=C\c2ccc(F)cc2)C(=O)NCCN2CCOCC2)cc1`, the inhibition is 0.72%.
In the case of `C/C=N/N(c1ccccc1)c1ccccc1`, the inhibition was -13.2%.
As to `CCCCn1c(SCc2ncc(-c3ccccc3)o2)nc2cc(S(N)(=O)=O)ccc21`, the inhibition is 63.4% (active).
Turning to `CN1CCN(C(=O)c2ccc(NC(=O)c3ccc(Br)o3)cc2)CC1`, the inhibition was -4.9%.
As for `CCC(C(=O)OCC(=O)Nc1ccccc1-c1ccccc1)c1ccccc1` (stereo not drawn), the inhibition was 36.7%.
Consider `O=C(Nc1c(Cl)c(C2CC2)nn1-c1ccccc1)C(Cl)(Cl)Cl`, for which the inhibition is -12.3%.
On to `O=C(CCN1CCN(c2ccccc2)CC1)NNC(=S)Nc1ccccc1`, for which the inhibition was -13.7%.
On to `CC(=O)N1CCN(Cc2cc(=O)oc3cc(C)ccc23)CC1`, for which the inhibition was -3.73%.
Take `COCCNC(=O)C1C(=O)Nc2ccccc2C(=O)N1c1ccc2c(c1)OCCO2` (stereo not drawn): the inhibition is -30.9%.
With `COCCNC(=O)c1cc2c(Br)ccc(Br)c2nc1N`, the inhibition is -4.31%.
For `CN(C)S(=O)(=O)c1cccc(NC(=O)COc2ccc3ccccc3c2)c1`, the inhibition was 30.8%.
`COc1ccc(N2c3ccccc3CN(Cc3ccccc3)[C@@H](C)[C@H]2Cc2ccc(-c3ccccc3)cc2)cc1`: the inhibition was -11.9%.
Take `COc1cc(/C=C2/C(=O)ON=C2C)ccc1OCc1ccccc1F`: the inhibition was 51.4% (active).
For `CCCOc1ccc(F)cc1-c1cc(C(=O)NCc2ccc(F)cc2)[nH]n1`, the inhibition is 53.6% (active).
Take `COC(=O)[C@]12C[C@H](CC(=O)NCCCCc3ccccc3)C(=O)N(Cc3ccc4c(c3)OCO4)C1=C[C@H](C(C)(C)C)O[C@@H]2C`: the inhibition is -5.78%.
On to `CCN(CC(=O)Nc1ccc2c(c1)OCO2)S(=O)(=O)c1ccccc1`, for which the inhibition is 7.44%.
As to `O=c1[nH]c(-c2ccccc2)cn1C1CCN(Cc2ccc(-c3nc4ccc(F)cc4nc3-c3ccccc3)cc2)CC1`, the inhibition was 9.33%.
Consider `COc1ccc(C(=O)NNC(=S)NC(=O)c2ccccc2)cc1`, for which the inhibition is 66.3% (active).
On to `CC[C@H](NC(=O)[C@H](Cc1ccccc1)NC(=O)[C@H]1O[C@@H](n2cnc3c(=O)[nH]c(N)nc32)[C@H](O)[C@@H]1O)c1ccccc1`, for which the inhibition is -41.7%.
The figure for `COc1cc(NS(=O)(=O)c2ccc(N/C=C(\C=O)c3nc4cc(Cl)ccc4o3)cc2)nc(OC)n1` is 16.2%; for `COc1ccc(-c2nn(-c3ccccc3)cc2C(=O)Nc2nccs2)cc1OC` it is 71.3% (active); for `NC(=O)C1CCN(C(=O)c2cn(-c3ccccc3)nc2-c2cccnc2)CC1` it is -9.79%.
With `CCOC(=O)N1CCN(C(=O)C[C@H]2C[C@@]3(C(=O)OC)C(=C[C@H](C4CCCC4)O[C@@H]3C)N(Cc3ccccc3)C2=O)CC1`, the inhibition was -6.31%.
Consider `CCCCCCc1cc2cc(-c3nnc(-c4cccc(OC)c4)o3)c(=O)oc2cc1O`, for which the inhibition was 15.5%.
On to `CC(=O)N1C[C@@H](CO)[C@@H](N(C)C(=O)C(C)(C)C)C[C@H]1c1ccccc1Br`, for which the inhibition is -17.9%.
In the case of `O=C(CCc1ccccc1)NNC(=O)COc1ccc(Cl)cc1` it was -2.05%; in that of `CCOC(=O)C(Cc1ccc(N)cc1)N1C(=O)c2ccccc2C1=O` (stereo not drawn), 10.7%.
In the case of `C=CCc1cc(S(=O)(=O)c2ccc(O)c(CC=C)c2)ccc1O` it was 56.9% (active).
Turning to `CCCCNC(=O)C[C@@H]1C[C@@]2(C(=O)OC)CC(C)(C)CC=C2N(Cc2ccco2)C1=O`, the inhibition is -0.44%.
In the case of `CCCCOCCCNC(=O)C[C@@H]1C[C@@]2(C(=O)OCC)CCCC=C2N(CCC2=CCCCC2)C1=O` it was -7.17%; in that of `O=C(NCCN1CCOCC1)c1cc(Sc2cccc(Cl)c2)nc2ccccc12`, -6.08%; in that of `O=C(Nc1ccc(CSc2ccccc2)cc1)c1ccc(CN2CCOCC2)cc1`, 29.6%.
`O=C(NNC(=S)NC(=O)c1cn(-c2ccccc2)nc1-c1ccccc1)c1ccncc1`: the inhibition was 49.8% (active).
For `OC(c1ccccc1)(c1ccccc1)C1CCN(CCCOc2ccc(-c3ccsc3)cc2)CC1`, the inhibition was 51.2% (active).
Regarding `CCC(=O)Nc1c(S(=O)(=O)c2ccccc2)c2nc3ccccc3nc2n1Cc1ccccc1`, the inhibition is -31.1%.
In the case of `C/C(=N/Nc1nc(-c2ccccc2)c(CC(=O)O)s1)c1ccccc1` it was 24.8%; in that of `COc1cccc(CNc2nc(NCc3cccs3)nc3ccsc23)c1`, 76.6% (active); in that of `COc1ccc2[nH]cc(CCN3C(=O)c4ccc(C(=O)O)cc4C3=O)c2c1`, -11.2%.
As to `COC(=O)C1=C(C)N(Cc2cccc(C(F)(F)F)c2)C(=NCc2ccccc2)NC1c1ccccc1C(F)(F)F` (stereo not drawn), the inhibition is -4.18%.
Turning to `COC(=O)[C@]12C[C@H](CC(=O)NCCc3ccccc3OC)C(=O)N(Cc3ccccc3)C1=C[C@H](C(C)C)O[C@@H]2C1CC1`, the inhibition is -27.5%.
For `CN(C(=O)c1cccc(OC2CCN(S(=O)(=O)N(C)C)CC2)c1)C1CCOC1` (stereo not drawn), the inhibition is -15.9%.
`O=C(Nc1cccc(F)c1)c1coc(=O)c(Br)c1`: the inhibition was -5.62%.
The figure for `Cn1cccc1C(=O)NNC(=O)COc1ccc(Br)cc1` is 8.71%; for `CCCCn1nc(C(=O)Nc2ccc(S(=O)(=O)Nc3ncccn3)cc2)c2ccccc2c1=O` it is -40.3%; for `CCCc1ccc(OCC(=O)NNC(=S)NC(=O)c2ccco2)cc1` it is 74.2% (active).
Take `COC(=O)c1cc2c(c3c4cc(F)ccc4n(S(=O)(=O)c4ccccc4)c13)C(=O)N(Cc1ccccc1OC)C2`: the inhibition is -0.96%.
In the case of `COC(=O)C1=C(C)N(Cc2ccccc2C(F)(F)F)C(=NCC2CC2)NC1c1cccc(Cl)c1` (stereo not drawn), the inhibition was 1.62%.
For `CCOC(=O)C1=C(NC(=S)NC(=O)c2ccccc2)c2ccccc2CC1(C)C`, the inhibition is 59.3% (active).
The figure for `CCOC(=O)C1CCN(C(=O)C2(NC(=O)Nc3cccc(F)c3)CCCCC2)CC1` is -26.8%; for `COc1ccc2sc(-c3ccc(S(C)(=O)=O)cc3)c(C#Cc3cncn3C)c2c1` it is 47.9%; for `COc1ccccc1CC1(C)C(=O)Nc2ccc(OC(F)(F)F)cc21` (stereo not drawn) it is -12.2%.
With `CC(=O)Nc1ccc(OCCC[n+]2cccc(C(=O)[O-])c2)cc1`, the inhibition was 10.6%.
